Measured values from publication PMC12004261 (RSC Medicinal Chemistry, 2025).
Entries after “also recorded” stand apart in the source; their conditions may differ.

Legend:
[1] = target: CBD brain tissue homogenates (Homo sapiens, UniProt P10636); assay: Saturation binding assay of [^3H]M503-1619 in CBD brain tissue homogenates
Method in brief: (§1)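 Frozen brain homogenate in pH 7.0 PBS, diluted to a final 100 μg tissue per mL. Contained ~1 nM tritiated test compound plus 0.2–1000 nM unlabelled compound and 0.25% DMSO (final). Incubated 60 min at room temperature, GF/B filtration, three PBS washes, scintillation counting after standing overnight. Nondisplaceable binding set with ~1 μM unlabelled compound; bound corrected for diluted specific activity. KD from Scatchard slope, Bmax from x-intercept; at least triplicate.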

[2] = Total-body PET imaging study; type: in vivo, rhesus macaque; conditions: rhesus monkey
Brain PET imaging study = type: in vivo, cynomolgus macaque; conditions: cynomolgus monkey
Method in brief: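 Male cynomolgus macaque (8.5 kg), ketamine 10–20 mg kg−1 induction, kept on 40% N2O/60% O2 with 1.0–1.5% isoflurane. After a positioning scan and a 45 min transmission scan for attenuation, ~350 MBq of the 11C-labelled test compound was given by limb-vein catheter. Two-hour dynamic scan, filtered back projection with corrections, co-registration to a monkey MRI template, whole-brain VOI. SUV normalised to body weight and injected dose.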

[3] = target: α-Syn (Lewy bodies in PD, GCIs in MSA) (Homo sapiens, UniProt P37840); assay: Nuclear emulsion; type: binding; conditions: 5 nM and 15 nM, listed as [^3H]M503-1619
Method in brief: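 Fresh-frozen PD and MSA cryosections (16 μm) were quenched for lipofuscin with TrueBlack in 70% EtOH and immunostained for pS129 α-Syn. Sections were incubated with 5 or 15 nM tritiated test compound in 30 mM Tris–HCl pH 7.4 for 2 h at 37 °C, then given graded Tris/ethanol washes. Emulsion-dipped slides were exposed 4 days in the dark and developed. Silver grains were imaged by brightfield alongside fluorescence.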

synthetic α-Syn fibrils = synthetic α-Syn fibrils (Homo sapiens, UniProt P37840); assay: Saturation binding assay of [^3H]M503-1619 in α-Syn fibrils
[4] = target: PD brain tissue homogenates (Homo sapiens, UniProt P37840); assay: Saturation binding assay of [^3H]M503-1619 in PD brain tissue homogenates
Method in brief: as §1

[5] = Radiometabolite study of venous blood plasma; type: in vivo, rhesus monkey; conditions: 7.5 min post-injection
Method in brief: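 Plasma from a 26-year-old male rhesus macaque was sampled during a PET scan after IV injection of 105 MBq of the 11C-labelled test compound. The animal was anaesthetised with ketamine/dexmedetomidine and maintained on isoflurane. Venous blood was spun 5 min at 3000g and the plasma deproteinised with acetonitrile 1:1. Reverse-phase C18 HPLC used 65% 0.1 M ammonium formate/35% acetonitrile at 1.2 mL min−1. An in-line radio-detector measured parent fraction by standard retention time.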

[6] = target: AD brain tissue homogenates; assay: Saturation binding assay of [^3H]M503-1619 in AD brain tissue homogenates; parameters: species or system human; conditions: AD tissue (n = 4), mean ± SD
Method in brief: as §1

[7] = target: PSP brain tissue homogenates (Homo sapiens, UniProt P10636); assay: Saturation binding assay of [^3H]M503-1619 in PSP brain tissue homogenates
Chain of PSP brain tissue homogenates (P10636 561-698 limits assumed): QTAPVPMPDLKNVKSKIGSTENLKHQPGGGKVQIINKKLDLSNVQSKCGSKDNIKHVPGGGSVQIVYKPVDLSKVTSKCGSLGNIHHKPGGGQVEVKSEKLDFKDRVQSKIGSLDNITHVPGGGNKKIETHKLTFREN
Method in brief: as §1

Chain of CBD brain tissue homogenates (P10636 561-708 limits assumed): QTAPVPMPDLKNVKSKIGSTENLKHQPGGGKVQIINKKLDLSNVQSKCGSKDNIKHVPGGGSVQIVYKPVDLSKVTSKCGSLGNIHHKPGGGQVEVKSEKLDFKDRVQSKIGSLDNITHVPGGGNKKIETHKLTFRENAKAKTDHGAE

## COc1ccc(NC(=O)c2cnc(N3CCN(c4ccccn4)CC3)nc2N)cc1 [M503-1619, 4-Amino-N-(4-methoxyphenyl)-2-(4-(pyridin-2-yl)piperazin-1-yl)pyrimidine-5-carboxamide]
[1]
  Kd: 0.094 ± 0.013 µM
[1]; CBD tissue (n = 3)
  Bmax: 540 ± 130 nM
[2]
  Time of peak uptake of the whole brain: 2 to 3 min
  Whole brain peak to 60 min ratio: 3.2
[2]; whole brain
  Peak uptake of the whole brain, standardized uptake value (SUV): 2.5
Brain PET imaging study
  Time of peak uptake of the whole brain: 2 to 3 min
  Whole brain peak to 60 min ratio: 3.2
Brain PET imaging study; whole brain
  Peak uptake of the whole brain, standardized uptake value (SUV): 2.3
[3]; MSA brain tissue sections
  High-resolution autoradiography: binding to GCIs: not to GCIs present in MSA; also recorded: not on GCIs in MSA brain
[3]; PD brain tissue sections
  High-resolution autoradiography: binding to Lewy bodies: target engagement of [^3H]M503-1619 to Lewy bodies in PD brain; also recorded: accumulation of silver grains on Lewy bodies in PD
Synthetic α-Syn fibrils
  Kd: 0.0044 ± 0.001 µM
Synthetic α-Syn fibrils; α-Syn fibrils (n = 4)
  Bmax: 1156 ± 112 nM
[4]
  Kd: 0.0025 ± 0.0003 µM
[4]; PD tissue (n = 4)
  Bmax: 59 ± 10 nM
[4]; α-Syn vs. tau
  Selectivity vs. tau: 10–20 fold
[5]
  Parent (%): 57%
[6]
  Kd: 0.037 ± 0.002 µM
[7]
  Kd: 0.055 ± 0.003 µM
[7]; PSP tissue (n = 4)
  Bmax: 399 ± 24 nM
